# Laboratory results from ChEMBL document CHEMBL1275442, “Pharmacokinetics and tissue distribution of anidulafungin in rats” (Antimicrob Agents Chemother, 2008).
# Columns and labels:
# Type in all cases: ADME, organism-based
# [1] = Drug level in Long Evans rat eye assessed as radioactivity per gram of tissue at 5 mg/kg, iv administered as single bolus dose measured 6 hrs postdose by autoradiography; parameters: dose 5 mg/kg, route intravenous; conditions: in vivo
# Outline: (§1)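 Male pigmented Long Evans (HsdBlu:LE) rats, 7.5 weeks old, 202 to 217 g, single iv [¹⁴C]anidulafungin; one rat per sampling time. Euthanized by isoflurane and cardiac-puncture exsanguination. Sagittal whole-body sections quantified by phosphorimaging autoradiography, single samples corrected for section thickness across multiple sections per tissue. Concentrations (μg eq/g drug-derived radioactivity) interpolated from least-squares standard curves per scan.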
# Plasma = assay: Cmax in F344 rat plasma assessed as total compound-derived radioactivity per gram of tissue at 5 mg/kg, iv administered as single bolus dose after 5 mins by HPLC method; parameters: dose 5 mg/kg, route intravenous; conditions: in vivo
# Outline: (§2)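 Same F344 study: single 5 mg/kg IV [¹⁴C]anidulafungin given over about 5 min. Total drug-derived radioactivity (parent plus metabolites) counted by liquid scintillation, in […]. Noncompartmental analysis of the composite mean profile.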
# Liver [2] = assay: AUC (0 to 24 hrs) in F344 rat liver assessed as total compound-derived radioactivity per gram of tissue at 5 mg/kg, iv administered as single bolus dose […]; parameters: time < 24 hr, dose 5 mg/kg, route intravenous; conditions: in vivo; outline: as §2
# Spleen [3] = assay: Drug level in Long Evans rat spleen assessed as radioactivity per gram of tissue at 5 mg/kg, iv administered as single bolus dose measured 72 hrs postdose by autoradiography; parameters: dose 5 mg/kg, route intravenous; conditions: in vivo
# Outline: (§3)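 Male pigmented Long Evans (HsdBlu:LE) rats, 7.5 weeks old and 202 to 217 g, got a single iv dose of [14C]anidulafungin at 5 mg/kg. One rat per time point (0.5, 6, 12, 24, 72, 168 h) was euthanised by isoflurane and cardiac-puncture exsanguination. Sagittal whole-body sections were quantified by phosphorimaging. Samples were thickness-corrected, and concentrations (μg eq/g) were interpolated from least-squares standard curves.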
# Liver [4] = assay: Half life in F344 rat liver assessed as total compound-derived radioactivity at 5 mg/kg, iv administered as single bolus dose […]; parameters: dose 5 mg/kg, route intravenous; conditions: in vivo
# Outline: (§4)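 Male F344 rats, 10 to 11 weeks old and 223.6 to 243.8 g, got one iv dose of [14C]anidulafungin at 5 mg/kg over about 5 min. Blood, CSF, kidney, liver, lung, quadriceps, spleen and skin were sampled predose and at 0.083 to 72 h, 3 rats per time. Total radioactivity (parent plus metabolites) was measured by liquid scintillation counting. Parameters were noncompartmental, from a composite mean profile.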
# Cerebrospinal fluid [5] = assay: Drug level in Long Evans rat cerebrospinal fluid assessed as radioactivity per gram of tissue at 5 mg/kg, iv administered as single bolus dose measured 168 hrs postdose by autoradiography; parameters: dose 5 mg/kg, route intravenous; conditions: in vivo; outline: as §1
# Lung [6] = assay: AUC (0 to 24 hrs) in F344 rat lung assessed as total compound-derived radioactivity per gram of tissue at 5 mg/kg, iv administered as single bolus dose […]; parameters: time < 24 hr, dose 5 mg/kg, route intravenous; conditions: in vivo; outline: as §2
# Cerebrum = assay: Drug level in Long Evans rat cerebrum assessed as radioactivity per gram of tissue at 5 mg/kg, iv administered as single bolus dose measured 24 hrs postdose by autoradiography; parameters: dose 5 mg/kg, route intravenous; conditions: in vivo; outline: as §1
# Lung [7] = assay: Drug level in Long Evans rat lung assessed as radioactivity per gram of tissue at 5 mg/kg, iv administered as single bolus dose measured 168 hrs postdose by autoradiography; parameters: dose 5 mg/kg, route intravenous; conditions: in vivo; outline: as §1
# [8] = Cmax in F344 rat liver at 5 mg/kg, iv administered as single bolus dose after 5 min by HPLC method; parameters: dose 5 mg/kg, route intravenous
# Outline: (§5)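 Male F344 rats, 10–11 weeks, 223.6–243.8 g, given one IV dose of [¹⁴C]anidulafungin, 5 mg/kg, over about 5 min. Tissues and blood sampled at 0.083–72 h (n = 3 rats per time). Parent drug measured by HPLC; LLOQ/ULOQ were 20/5,120 ng/ml for plasma and 220/56,320 ng/g for tissue. Noncompartmental parameters taken from the composite mean profile.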
# [9] = Cmax in F344 rat plasma at 5 mg/kg, iv administered as single bolus dose after 5 min by HPLC method; parameters: dose 5 mg/kg, route intravenous; outline: as §5
# Cerebrospinal fluid [10] = assay: AUC (0 to 24 hrs) in F344 rat cerebrospinal fluid assessed as total compound-derived radioactivity per gram of tissue at 5 mg/kg, iv administered as single bolus dose […]; parameters: time < 24 hr, dose 5 mg/kg, route intravenous; conditions: in vivo; outline: as §2
# Kidney [11] = assay: Drug level in Long Evans rat kidney assessed as low disposition of radioactivity per gram of tissue at 5 mg/kg, iv administered as single bolus dose measured 168 hrs postdose by autoradiography; parameters: dose 5 mg/kg, route intravenous; conditions: in vivo; outline: as §1
# Blood [12] = assay: AUC (0 to infinity) in F344 rat blood assessed as total compound-derived radioactivity per gram of tissue at 5 mg/kg, iv administered as single bolus dose […]; parameters: dose 5 mg/kg, route intravenous, time infinity; conditions: in vivo; outline: as §2
# Kidney [13] = assay: AUC (0 to infinity) in F344 rat kidney assessed as total compound-derived radioactivity per gram of tissue at 5 mg/kg, iv administered as single bolus dose […]; parameters: time infinity, dose 5 mg/kg, route intravenous; conditions: in vivo; outline: as §2
# Lung [14] = assay: AUC (0 to 24 hrs) in F344 rat lung at 5 mg/kg, iv administered as single bolus dose; parameters: time < 24 hr, dose 5 mg/kg, route intravenous; conditions: in vivo; outline: as §5
# Blood [15] = assay: Half life in F344 rat blood assessed as total compound-derived radioactivity at 5 mg/kg, iv administered as single bolus dose […]; parameters: dose 5 mg/kg, route intravenous; conditions: in vivo; outline: as §4
# [16] = Tmax in F344 rat kidney at 5 mg/kg, iv administered as single bolus dose by HPLC method; parameters: dose 5 mg/kg, route intravenous
# Outline: (§6)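 F344 males, 10 to 11 weeks old and 223.6 to 243.8 g, got a single 5 mg/kg iv dose of [14C]anidulafungin over about 5 min. Plasma and tissues were collected predose and at 0.083 to 72 h, n = 3 per time point. Parent drug was quantified by HPLC-UV, with LLOQ/ULOQ of 20/5,120 ng/ml in plasma and 220/56,320 ng/g in tissue. Noncompartmental parameters came from a composite mean concentration-time profile.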
# Liver [17] = assay: AUC (0 to 24 hrs) in F344 rat liver at 5 mg/kg, iv administered as single bolus dose; parameters: time < 24 hr, dose 5 mg/kg, route intravenous; conditions: in vivo; outline: as §5
# Spleen [18] = assay: Drug level in Long Evans rat spleen assessed as radioactivity per gram of tissue at 5 mg/kg, iv administered as single bolus dose measured 6 hrs postdose by autoradiography; parameters: dose 5 mg/kg, route intravenous; conditions: in vivo; outline: as §3
# Liver [19] = assay: AUC (0 to infinity) in F344 rat liver at 5 mg/kg, iv administered as single bolus dose; parameters: time infinity, dose 5 mg/kg, route intravenous; conditions: in vivo; outline: as §5
# Kidney [20] = assay: Drug level in Long Evans rat kidney assessed as high disposition of radioactivity per gram of tissue at 5 mg/kg, iv administered as single bolus dose measured 0.5 hrs postdose by autoradiography; parameters: dose 5 mg/kg, route intravenous; conditions: in vivo; outline: as §1
# Cerebrospinal fluid [21] = assay: Drug level in Long Evans rat cerebrospinal fluid assessed as radioactivity per gram of tissue at 5 mg/kg, iv administered as single bolus dose measured 24 hrs postdose by autoradiography; parameters: dose 5 mg/kg, route intravenous; conditions: in vivo; outline: as §1
# [22] = Tmax in F344 rat liver at 5 mg/kg, iv administered as single bolus dose by HPLC method; parameters: dose 5 mg/kg, route intravenous; outline: as §6
# Rattus norvegicus = assay: Volume of distribution in F344 rat assessed as total compound-derived radioactivity at 5 mg/kg, iv administered as single bolus dose; parameters: dose 5 mg/kg, route intravenous; conditions: in vivo; outline: as §4
# Muscle tissue = assay: AUC (0 to 24 hrs) in F344 rat muscle at 5 mg/kg, iv administered as single bolus dose; parameters: time < 24 hr, dose 5 mg/kg, route intravenous; conditions: in vivo; outline: as §5
# Blood [23] = assay: Drug level in Long Evans rat blood assessed as radioactivity per gram of tissue at 5 mg/kg, iv administered as single bolus dose measured 6 hrs postdose by autoradiography; parameters: dose 5 mg/kg, route intravenous; conditions: in vivo; outline: as §1
compound,measurement,setting,value
CCCCCOc1ccc(-c2ccc(-c3ccc([14C](=O)N[C@H]4C[C@@H](O)[C@@H](O)NC(=O)[C@@H]5[C@@H](O)[C@@H](C)CN5C(=O)[C@H]([C@@H](C)O)NC(=O)[C@H]([C@H](O)[C@@H](O)c5ccc(O)cc5)NC(=O)[C@@H]5C[C@@H](O)CN5C(=O)[C@H]([C@@H](C)O)NC4=O)cc3)cc2)cc1 [14C-ANIDULAFUNGIN],Drug uptake,[1],1.74 ugequiv
same,Cmax,Plasma,7.57 ugequiv/g
same,AUC,Liver [2],1346.94 ugequiv.hr/g
same,Drug uptake,Spleen [3],4.37 ugequiv
same,t1/2,Liver [4],69.2 h
same,Drug uptake,Cerebrospinal fluid [5],2.18 ugequiv
same,AUC,Lung [6],934.92 ugequiv.hr/g
same,Drug uptake,Cerebrum,0.26 ugequiv
same,Drug uptake,Lung [7],0.96 ugequiv
same,Cmax,[8],15900 ng/g
same,Cmax,[9],5250 ng/mL
same,AUC,Cerebrospinal fluid [10],0.61 ugequiv.hr/g
same,Drug uptake,Kidney [11],0.7 ugequiv
same,AUC,Blood [12],243.62 ugequiv.hr/g
same,AUC,Kidney [13],1437.94 ugequiv.hr/g
same,AUC,Lung [14],557.77 µg·h/g
same,t1/2,Blood [15],1710 min
same,Tmax,[16],30 min
same,AUC,Liver [17],586.44 µg·h/g
same,Drug uptake,Spleen [18],22.15 ugequiv
same,AUC,Liver [19],767.22 µg·h/g
same,Drug uptake,Kidney [20],18.09 ugequiv
same,Drug uptake,Cerebrospinal fluid [21],8.92 ugequiv
same,Tmax,[22],4.98 min
same,Vd,Rattus norvegicus,0.2 L/kg
same,AUC,Muscle tissue,54.33 µg·h/g
same,Drug uptake,Blood [23],5.07 ugequiv
